# Rows were chosen to be rich in hits. Some 2.1% of all compounds tested hit in one or more screens of this group.
# KLK5 inh: blocks human kallikrein 5 protease activity. recombinant hK5, fluorogenic AMC substrate cleavage. AID 873. hit rate 0.59% among 210,000. inhibition, % at 5 µM. Q9Y337;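 active means inhibition of 40% or more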
# Target sequence (Q9Y337 67-293 limits assumed): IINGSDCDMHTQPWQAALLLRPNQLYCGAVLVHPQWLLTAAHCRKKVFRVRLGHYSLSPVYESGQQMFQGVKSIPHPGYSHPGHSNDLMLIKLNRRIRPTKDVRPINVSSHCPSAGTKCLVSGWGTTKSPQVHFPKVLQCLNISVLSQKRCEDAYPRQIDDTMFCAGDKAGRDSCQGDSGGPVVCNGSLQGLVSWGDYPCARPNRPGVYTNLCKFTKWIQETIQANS
# Thrombin inh: thrombin (human) inhibition | P00734 | alpha-thrombin, Boc-VPR-AMC fluorogenic substrate cleavage | inhibition, % at 5 µM | hit rate 0.26% among 220,000 | AID 1046;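 active means inhibition at or above 40%; inactive means inhibition below 40%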
#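 System – human alpha-thrombin protein · Reagent – Boc-VPR-AMC substrate, 15 µM final · Compound – 5 µM single dose in 0.2% DMSO · Schedule – reaction at room temperature · Technique – AMC fluorescence at 355 nm excitation and 460 nm emission · Read-out basis – % inhibition relative to enzyme controls and enzyme-free blanks · Control set – no-compound enzyme wells and no-enzyme blanks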
# FXIIa inh 1536: factor XIIa (human) inhibition | P00748 | purified FXIIa, Boc-QGR-AMC fluorogenic substrate, 2 h | inhibition, % at 5 µM | hit rate 0.3% among 220,000; in the data active means inhibition above about 40%
# FXIa inh: factor XIa (human) inhibition. P03951. purified FXIa, Boc-Glu-Ala-Arg-AMC fluorogenic substrate. inhibition, % at 5 µM. hit rate 0.14% among 220,000. AID 798;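 active means inhibition of at least 40%; inactive means inhibition below 40%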;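 further: fluorescence of freed AMC excited at 355 nm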
# PGE2 EP2 inh: EP2 receptor (human) inhibition. P43116. C6 glioma cells expressing human EP2, cAMP TR-FRET; cells stimulated with saturating PGE2. inhibition, % at 25 µM. hit rate 0.52% among 260,000;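 active means percent inhibition above 40 after rounding to a whole number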;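 further: rat C6 glioma host cells with rolipram phosphodiesterase inhibitor present; the protocol text gives 20 µM as final concentration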
# Target sequence (P43116 whole entry, looked up): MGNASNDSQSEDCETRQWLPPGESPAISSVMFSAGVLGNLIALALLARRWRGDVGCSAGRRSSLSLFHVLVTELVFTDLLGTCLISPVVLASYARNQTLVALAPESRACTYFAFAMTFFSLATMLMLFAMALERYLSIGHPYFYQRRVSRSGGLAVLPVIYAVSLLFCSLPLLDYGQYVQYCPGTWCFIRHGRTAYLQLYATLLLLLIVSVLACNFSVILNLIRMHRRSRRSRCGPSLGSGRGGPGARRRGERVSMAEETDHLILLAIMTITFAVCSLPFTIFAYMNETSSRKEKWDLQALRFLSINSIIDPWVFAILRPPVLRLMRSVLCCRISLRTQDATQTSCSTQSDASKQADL
# EP2 mod: modulates human prostaglandin E2 receptor EP2 signaling. P43116. EP2-expressing cells, cAMP HTRF FRET, PGE2 co-stimulation. induction, % at 25 µM. hit rate 0.83% among 260,000;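 active means compounds whose cAMP rise, as percent of the full-agonist control response, exceeds 60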;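 further: rat C6 glioma line stably carrying human EP2 under a CMV promoter; the protocol text gives 20 µM as final concentration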
# A number is an active result; . = inactive; / = no result shown; ! = a repeat was not active.
SMILES,KLK5 inh,Thrombin inh,FXIIa inh 1536,FXIa inh,PGE2 EP2 inh,EP2 mod
Cc1cc(=O)n2[nH]cnc2n1,41,.,.,.,.,.
Cc1cccc(C)c1NC(=O)CSc1nc2cc3c(cc2cc1C#N)OCCO3,/,/,/,/,.,.
COc1ccc(-c2ccc(S(=O)(=O)n3nc(OC(=O)c4cccs4)cc3N)cc2)cc1,.,.,.,.,.,.
Cc1nn2c(C(F)(F)F)c3c(nc2c1-c1ccccc1)CCC3,.,.,.,.,.,62
CN1CCC[C@H]1c1cccnc1.O=C(O)c1ccccc1O.O=C([OH2+])c1ccccc1O.O=C([OH2+])c1ccccc1O.O=C([OH2+])c1ccccc1O.[Mn],/,/,/,/,41.9,.
CN(C)CCCCN1CCc2c(n(C)c3ccccc23)C1=O,/,/,/,/,50,.
CCNc1nc(CC)nc2c1oc1ccccc12,.,.,.,.,.,.
COc1ccc(CSc2n[nH]c(C)n2)cc1[N+](=O)[O-],47.6,.,.,.,.,.
CCc1c(C)sc(NC(=O)c2cccs2)c1C(=O)OC(C)C,.,.,.,.,.,.
Cc1ccc(C(C(=O)NC2CCCCC2)N(Cc2ccco2)C(=O)Cc2cccs2)cc1 (stereo unspecified),/,/,/,/,.,61.5
Cc1ccc(C(=O)NC(C)C(c2cccs2)N2CCCC2)s1 (stereo unspecified),.,45.1,/,.,.,.
O=C(NC(=S)NNC(=O)c1cc2ccccc2o1)c1ccccc1,/,/,/,/,.,.
O=c1n(Cc2ccccc2)c2cc(Cl)cnc2n1Cc1ccccc1,.,.,.,.,.,62
Cc1ccc(-n2nnnc2SCC(=O)N2CCc3ccccc3C2)cc1,.,.,.,.,.,.
Cc1ncsc1C(=O)N[C@H](C)Cn1nnc2ccccc21,/,/,/,/,.,.
O=C(NCCCN1CCCC1)c1ccccc1Cl,/,/,/,/,.,.
Cn1ncc(SCc2ccccc2)c(Cl)c1=O,.,.,.,.,.,.
CC(C)C(=O)N1CCN(c2ccc(NC(=O)c3ccc([N+](=O)[O-])o3)cc2)CC1,.,.,.,.,.,.
COc1ccccc1/C=C1\C(=O)NC(=O)N(c2ccc3c(c2)OCO3)C1=O,/,/,/,/,.,.
Cc1cc(C)nc(NNC(=O)c2ccccc2)n1,/,/,/,/,.,.
O=C(Nc1nnc(Cc2cccc(F)c2)s1)c1ccnc2ccc(Cl)cc12,/,/,/,/,.,.
ClC(Cl)(c1nnnn1-c1ccccc1)c1nnnn1-c1ccccc1,.,.,.,.,80.7,.
Cc1ccc2cc(CN(Cc3ccccc3)C(=S)NCc3ccco3)c(=O)[nH]c2c1C,/,/,/,/,.,.
COc1ccc(C(=O)c2cnc3cc4c(cc3c2C)OCO4)cc1,74.1,.,.,.,.,.
CS(=O)(=O)NCCCNc1ccc(Cl)cc1[N+](=O)[O-],.,.,.,.,.,.
SMILES,KLK5 inh,Thrombin inh,FXIIa inh 1536,FXIa inh,PGE2 EP2 inh,EP2 mod
Cc1ccc2[nH]c(=O)c(C(c3nnnn3C(C)(C)C)N(Cc3ccccc3)Cc3ccco3)cc2c1 (stereo unspecified),/,/,/,/,.,.
Cc1ccc(C)c2[nH]c(=O)c(CN(Cc3nnnn3C3CCCCC3)CC3CCCO3)cc12 (stereo unspecified),.,.,41.0,.,.,.
CCc1cc(N2CCC(C(N)=O)CC2)n2nc3nc(C)cc(C)c3c2n1,/,/,/,/,.,.
COc1ccc(-c2csc(N3C(=O)C4C5c6ccccc6C(c6ccccc65)[C@@H]4C3=O)n2)cc1 (stereo partly specified),.,.,.,.,.,.
CC(CO)(CO)NCc1ccc(-c2ccccc2)cc1,.,46,.,.,.,.
O=C(OCc1ccccc1)/C(=C/c1cccc2ccccc12)NC(=O)c1ccccc1,46.7,.,.,.,.,.
C=CCN1C(=O)/C(=C/c2ccc(OCC(=O)O)cc2)S/C1=N/c1nccs1,.,.,.,.,.,.
COc1ccc2c(c1)CN([C@H](C)[C@@H]1CC[C@@H]3[C@H]4CC[C@H]5C[C@@H](O)CC[C@]5(C)[C@@H]4CC[C@]31C)CO2,/,/,/,/,61,.
COc1ccc(C(=O)Nc2ccc(N3CCN(c4ccc(OC)cc4)CC3)c(C#N)c2)cc1,.,.,.,46.8,.,.
CC1CCCN(c2nc3c(c(=O)[nH]2)CCN(Cc2coc4ccccc4c2=O)C3)C1 (stereo unspecified),/,/,/,/,/,.
CCCOc1ccc(/C=C/C(=O)Nc2ccc(N3CCOCC3)cc2)cc1OC,/,/,/,/,.,.
O=C(Nc1ccccc1)C1=C(c2ccccc2)S(=O)(=O)CCS1(=O)=O,.,.,.,.,45.9,.
CCOC(=O)c1nn(-c2ccc(OC)cc2)c(=O)c(C#N)c1C,/,/,/,/,74,.
CCCCNc1nc(-c2ccccc2)cc(C(F)(F)F)c1C(N)=O,.,.,.,.,.,64.2
CCCN(CCC)S(=O)(=O)c1ccc(C(=O)Nc2nnc(COC)o2)cc1,.,.,.,.,.,.
Cn1c(=O)c2c(nc(Oc3ccc4c(c3)OCO4)n2Cc2ccc(Br)cc2)n(C)c1=O,.,.,.,.,.,75.9
O=C(c1ccco1)N1c2ccccc2Sc2ccccc21,.,.,.,.,44.1,.
CCN(CC(=O)NC(C)C)Cc1nc2c(Br)cc(Br)cc2c(=O)[nH]1,.,.,.,.,.,65
CCOC(=O)c1cc2sccc2n1Cc1ccccc1,.,.,.,.,.,62.5
Cc1ccc(NC(=O)CSc2nccn2Cc2ccccc2)cc1C,.,.,.,.,.,.
COc1ccccc1OCCN(C)C(=O)Cn1c(=O)oc2ccc(C)cc21,/,/,/,/,.,.
CCC(c1nnnn1C(C)(C)C)N(Cc1ccc2c(c1)OCO2)Cc1cc2ccc(C)cc2[nH]c1=O (stereo unspecified),/,/,/,/,.,.
Cc1ccc(N=Nc2c(O)c3ccccc3[nH]c2=O)c(S(=O)(=O)N(C)C)c1,.,.,.,.,48.1!,.
CN1/C(=C/C(=O)c2ccc(Cl)cc2)Sc2cc3c(cc21)OCO3,.,.,.,.,75.4,.
CCSc1nnc(NC(=O)[C@H](C)N2C(=O)C3CC=CCC3C2=O)s1 (stereo partly specified),46,.,.,56,.,.
SMILES,KLK5 inh,Thrombin inh,FXIIa inh 1536,FXIa inh,PGE2 EP2 inh,EP2 mod
COc1ccc(NC(=O)/C=C/C(=O)O)c(OC)c1,.,.,.,.,.,74.6
O=C(CSc1nc2ccccc2s1)NC1CCCC1,.,.,42.1,.,.,.
CC(=O)c1c(N2CCC(C(N)=O)CC2)nc(=S)n(-c2ccccc2)c1C,45.3,.,.,.,.,.
CC(=O)Nc1ccc2nc(NC(=O)c3ccccc3F)oc2c1,/,/,/,/,.,.
CC(C)=CCc1c(O)c(CC=C(C)C)c2c(c1O)-c1cc(O)c(O)cc1CC2,/,/,/,/,54.2,/
Nc1ccc(N(S(=O)(=O)c2ccccc2)S(=O)(=O)c2ccccc2)c(Cl)c1,/,/,/,/,43.8,.
CCC1=C(C[C@H]2NCCc3ccccc32)C[C@H]2c3cc(OC)c(OC)cc3CCN2C1,/,/,/,/,53.1,.
O=C(O)CC(Cc1ccccc1)c1ccc2c(c1)OCO2 (stereo unspecified),.,.,.,.,/,.
CC(=O)Nc1cccc(NC(=O)CSc2nnc3c(C)cc4cc(C)ccc4n23)c1,/,/,/,/,.,.
O=C(NC1CCCCC1)C(c1ccco1)N(Cc1ccc2c(c1)OCO2)C(=O)Cc1cccs1 (stereo unspecified),/,/,/,/,.,87.0

# Screening data: PubChem BioAssay, several laboratories
